From ChEMBL document CHEMBL1152300, “Ligand specificity of constitutive androstane receptor as probed by induced-fit docking and mutagenesis” (J Med Chem, 2008)

How the values were obtained:
[1] = target: T1, Nuclear receptor subfamily 1 group I member 3 (Mus musculus, UniProt O35627, F171L); test: Decrease in mouse CAR F171L mutant activation expressed in HEK293 cells at 10 uM by mammalian one-hybrid assay; type: cell-based; details: read-out: Activity
Procedure, shortened: (§1)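 GAL4 DBD fused to mouse CAR LBD (residues 118-358), wild type or point mutant, cotransfected with UASx4-tk-luc reporter and pCMVβ into HEK293 cells. Cells cultured with DMSO (0.1% v/v) or compound (final 1, 2 or 10 µM). Lysed 24 h post-transfection. Luciferase normalized to β-galactosidase, expressed relative to empty GAL4 vector (=1.0). Mean ± SD, three independent experiments.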

[2] = target: T2, Nuclear receptor subfamily 1 group I member 3 (Mus musculus, UniProt O35627, L212A); test: Effect on steroid receptor co-activator 1 binding to mouse CAR L212A mutant […] at 10 uM by yeast two-hybrid assay; type: cell-based; details: read-out: Activity
Procedure, shortened: (§2)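 Yeast two-hybrid assay. Yeast co-expressing wild-type or mutant mouse CAR LBD and the SRC-1 partner were selected on SD plates lacking leucine and tryptophan. Random colonies were pooled and amplified, then treated with DMSO or test chemical for 3.5 h. β-galactosidase activity was normalized to cell density and set relative to wild-type mCAR + SRC-1 with DMSO (=100). Mean ± standard deviation of two determinations, each in triplicate.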

[3] = target: Nuclear receptor subfamily 1 group I member 3 (Mus musculus, UniProt O35627, L253F); details: HEK293, mouse, read-out: Activity
[4] = target: T1, Nuclear receptor subfamily 1 group I member 3; test: Decrease in nuclear co-repressor receptor binding to mouse CAR F171L mutant […] at 10 uM by yeast two-hybrid assay; type: cell-based; parameters: scale not given: the % may be the effect or the level left
Procedure, shortened: (§3)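 Yeast expressing wild-type or mutant mouse CAR LBD plus NCoR, selected on SD plates lacking leucine and tryptophan. Pooled colonies treated with DMSO or compound for 3.5 h. β-Galactosidase activity normalized to cell density. Reference is 10 µM androstenol (=100). Mean ± SD of two independent determinations, each in triplicate.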

[5] = target: T3, Nuclear receptor subfamily 1 group I member 3 (Mus musculus, UniProt O35627, T350M); details: HEK293, mouse, read-out: Activity
[6] = target: T4, Nuclear receptor subfamily 1 group I member 3 (Mus musculus, UniProt O35627, S251L); test: Decrease in nuclear co-repressor receptor binding to mouse CAR S251L mutant […] at 10 uM by yeast two-hybrid assay; type: cell-based; parameters: scale not given: the % may be the effect or the level left
[7] = target: Nuclear receptor subfamily 1 group I member 3 (Mus musculus, UniProt O35627, I252L); test: Enhancement of steroid receptor coactivator 1 binding to mouse CAR I252L mutant […] at 10 uM by yeast two-hybrid assay; type: cell-based
[8] = target: T5, Nuclear receptor subfamily 1 group I member 3 (Mus musculus, UniProt O35627, H213A); details: HEK293, mouse, read-out: Activity
[9] = target: Nuclear receptor subfamily 1 group I member 3 (Mus musculus, UniProt O35627, T350A); details: HEK293, mouse, read-out: Activity
[10] = target: T3, Nuclear receptor subfamily 1 group I member 3; details: HEK293, mouse, read-out: Activity; remark: listed apart in the source
[11] = target: Nuclear receptor subfamily 1 group I member 3 (Mus musculus, UniProt O35627, N175A); test: Decrease in mouse CAR N175A mutant activation expressed in HEK293 cells at 10 uM by mammalian one-hybrid assay; type: cell-based; details: read-out: Activity
Procedure, shortened: (§4)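 GAL4-DBD fused to mouse CAR LBD (residues 118-358), wild-type or point mutant, cotransfected with UASx4-tk-luc reporter and pCMVβ into HEK293 cells. Cells were exposed to final 1 µM, 2 µM or 10 µM test chemical, or 0.1% v/v DMSO, for 24 h after transfection. Luciferase was normalized to β-galactosidase and set against empty GAL4 vector (=1.0). Mean ± standard deviation, three independent experiments.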

[12] = target: T5, Nuclear receptor subfamily 1 group I member 3; details: HEK293, mouse, read-out: Activity; remark: listed apart in the source
[13] = target: T6, Nuclear receptor subfamily 1 group I member 3 (Mus musculus, UniProt O35627); test: Activation of wild type mouse CAR expressed in HEK293 cells at 10 uM by mammalian one-hybrid transactivation assay; details: hek293, 10 µM
T6 sequence (O35627 whole entry): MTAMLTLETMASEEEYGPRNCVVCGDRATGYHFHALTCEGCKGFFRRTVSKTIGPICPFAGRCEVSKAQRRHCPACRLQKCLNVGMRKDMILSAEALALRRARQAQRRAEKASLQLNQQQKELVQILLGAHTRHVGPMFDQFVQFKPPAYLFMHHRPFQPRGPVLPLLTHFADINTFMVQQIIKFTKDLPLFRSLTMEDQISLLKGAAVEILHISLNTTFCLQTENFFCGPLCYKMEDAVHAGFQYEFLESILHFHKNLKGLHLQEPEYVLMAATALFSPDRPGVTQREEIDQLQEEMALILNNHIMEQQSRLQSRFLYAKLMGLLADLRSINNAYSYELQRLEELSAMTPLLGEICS

[14] = target: T1, Nuclear receptor subfamily 1 group I member 3; test: Enhancement of steroid receptor coactivator 1 binding to mouse CAR F171L mutant […] at 10 uM by yeast two-hybrid assay; type: cell-based; procedure, shortened: as §2
[15] = target: T7, mouse CAR (NR1I3), wild type (Mus musculus, UniProt O35627); test: Activation of wild type mouse CAR expressed in HEK293 cells at 1 uM by mammalian one-hybrid assay; type: cell-based; details: HEK293 cells expressing wild type mouse CAR, read-out: FC; procedure, shortened: as §1
T7 sequence (O35627 whole entry): T6 sequence (O35627 whole entry)

[16] = target: T2, Nuclear receptor subfamily 1 group I member 3; test: Enhancement of steroid receptor co-activator 1 binding to mouse CAR L212A mutant […] at 10 uM by yeast two-hybrid assay; type: cell-based
[17] = target: T4, Nuclear receptor subfamily 1 group I member 3; details: HEK293, mouse, read-out: Activity
[18] = target: T7, mouse CAR (NR1I3), wild type; test: Activation of wild type mouse CAR expressed in HEK293 cells at 10 uM by mammalian one-hybrid assay; type: cell-based; details: HEK293 cells expressing wild type mouse CAR, read-out: FC; procedure, shortened: as §1
[19] = target: T6, Nuclear receptor subfamily 1 group I member 3; test: Activation of mouse CAR; procedure, shortened: as §4
[20] = target: Nuclear receptor subfamily 1 group I member 3 (Mus musculus, UniProt O35627, Y336A); test: Decrease in steroid receptor coactivator 1 binding to mouse CAR Y336A mutant […] at 10 uM by yeast two-hybrid assay; type: cell-based; details: read-out: Activity
Procedure, shortened: as §3, with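 “SRC-1,” for “NCoR,”, “wild-type CAR + SRC-1 with DMSO” for “10 µM androstenol”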

[21] = target: T6, Nuclear receptor subfamily 1 group I member 3; test: Activation of wild type mouse CAR expressed in HEK293 cells at 2 uM by mammalian one-hybrid assay; type: cell-based; details: hek293, 2 µM; procedure, shortened: as §4

T1 sequence (O35627 whole entry F171L, the tested form may be a part): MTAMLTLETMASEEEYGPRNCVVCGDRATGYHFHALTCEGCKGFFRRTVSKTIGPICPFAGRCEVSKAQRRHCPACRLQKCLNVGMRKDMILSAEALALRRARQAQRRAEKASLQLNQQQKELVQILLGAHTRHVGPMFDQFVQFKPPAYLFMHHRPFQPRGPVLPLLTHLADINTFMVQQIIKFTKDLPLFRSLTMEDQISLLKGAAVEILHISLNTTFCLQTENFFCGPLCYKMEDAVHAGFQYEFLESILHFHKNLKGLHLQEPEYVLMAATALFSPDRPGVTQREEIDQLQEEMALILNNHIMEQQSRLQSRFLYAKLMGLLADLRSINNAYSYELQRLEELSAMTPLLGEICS
T2 sequence (O35627 whole entry L212A, the tested form may be a part): as the sequence (O35627 whole entry F171L, the tested form may be a part) above, with L171F, L212A counted along it
T3 sequence (O35627 whole entry T350M): as the sequence (O35627 whole entry F171L, the tested form may be a part) above, with L171F, T350M counted along it
T5 sequence (O35627 whole entry H213A): as the sequence (O35627 whole entry F171L, the tested form may be a part) above, with L171F, H213A counted along it
T4 sequence (O35627 whole entry S251L): as the sequence (O35627 whole entry F171L, the tested form may be a part) above, with L171F, S251L counted along it
Chain of Nuclear receptor subfamily 1 group I member 3 (Mus musculus, UniProt O35627, I252L) (O35627 whole entry I252L): as the sequence (O35627 whole entry F171L, the tested form may be a part) above, with L171F, I252L counted along it
Chain of Nuclear receptor subfamily 1 group I member 3 (Mus musculus, UniProt O35627, T350A) (O35627 whole entry T350A): as the sequence (O35627 whole entry F171L, the tested form may be a part) above, with L171F, T350A counted along it
Chain of Nuclear receptor subfamily 1 group I member 3 (Mus musculus, UniProt O35627, Y336A) (O35627 whole entry Y336A): as the sequence (O35627 whole entry F171L, the tested form may be a part) above, with L171F, Y336A counted along it
Chain of Nuclear receptor subfamily 1 group I member 3 (Mus musculus, UniProt O35627, L253F) (O35627 whole entry L253F): as the sequence (O35627 whole entry F171L, the tested form may be a part) above, with L171F, L253F counted along it
Chain of Nuclear receptor subfamily 1 group I member 3 (Mus musculus, UniProt O35627, N175A) (O35627 whole entry N175A, the tested form may be a part): as the sequence (O35627 whole entry F171L, the tested form may be a part) above, with L171F, N175A counted along it

Structure (SMILES) | inhibition at 10 µM [1] | activity at 10 µM [2] | inhibition at 10 µM [3] | Activity [4] | inhibition at 10 µM [5] | Activity [6] | Activity [7] | inhibition at 10 µM [8] | inhibition at 10 µM [9] | inhibition at 10 µM [10] | inhibition at 10 µM [11] | inhibition at 10 µM [12] | fold change (FC) [13] | Activity [14] | fold induction at 1 µM [15] | Activity [16] | inhibition at 10 µM [17] | fold induction at 10 µM [18] | Activity [19] | inhibition at 10 µM [20] | also measured
C[C@]12CC[C@@H](O)C[C@@H]1CC[C@@H]1[C@@H]2CC[C@]2(C)C=CC[C@@H]12 [ANDROSTENOL] | < 50% | < 50% | ≥ 50% | >= 50% | ≥ 50% | >= 50% | > 150% | ≥ 50% | – | – | – | – | – | – | – | – | – | – | – | – | –
COc1ccccc1CC(CC(=O)Cc1ccccc1)OC (centres undefined) | – | – | ≥ 50% | >= 50% | ≥ 50% | >= 50% | >= 50% | – | 50% | < 50% | 50% | 50% | 2 | > 50% | 2 | > 150% | < 50% | 2 | Active | – | –
COc1ccc(C(c2ccc(OC)cc2)C(Cl)(Cl)Cl)cc1 [METHOXYCHLOR] | < 50% | – | – | – | ≥ 50% | >= 50% | >= 50% | ≥ 50% | 50% | – | – | – | 1.4 | >= 50% | – | >= 50% | < 50% | – | – | ≥ 50% | Activity [21]: 40%
Clc1ccccc1C(c1ccccc1)(c1ccccc1)n1ccnc1 [CLOTRIMAZOLE] | – | – | – | – | – | – | – | – | – | – | – | – | – | – | – | – | – | – | – | – | Activity [21]: 40%
Clc1cnc(Oc2ccc(Oc3ncc(Cl)cc3Cl)cc2)c(Cl)c1 | – | – | – | – | – | – | – | – | – | – | – | – | – | – | 2 | – | – | 2 | – | – | –
COc1ccc(C(=O)CCCc2ccccc2)cc1 | – | < 50% | – | – | ≥ 50% | >= 50% | > 150% | – | – | 50% | < 50% | 50% | 1.4 | – | – | – | – | – | Active | ≥ 50% | –
